In ChEMBL document CHEMBL4387752, “Identification of substituted benzothiazole sulfones as potent and selective inhibitors of endothelial lipase” (Bioorg Med Chem Lett, 2019):

Experiments:
[1] = target: T1, Endothelial lipase (Homo sapiens, UniProt Q9Y5X9); experiment: Inhibition of human endothelial lipase derived from human HT1080 cell conditioned media using PED-A1 as substrate incubated for 20 mins and measured every 20 secs for 10 mins by FRET assay
T1 sequence (Q9Y5X9 whole entry): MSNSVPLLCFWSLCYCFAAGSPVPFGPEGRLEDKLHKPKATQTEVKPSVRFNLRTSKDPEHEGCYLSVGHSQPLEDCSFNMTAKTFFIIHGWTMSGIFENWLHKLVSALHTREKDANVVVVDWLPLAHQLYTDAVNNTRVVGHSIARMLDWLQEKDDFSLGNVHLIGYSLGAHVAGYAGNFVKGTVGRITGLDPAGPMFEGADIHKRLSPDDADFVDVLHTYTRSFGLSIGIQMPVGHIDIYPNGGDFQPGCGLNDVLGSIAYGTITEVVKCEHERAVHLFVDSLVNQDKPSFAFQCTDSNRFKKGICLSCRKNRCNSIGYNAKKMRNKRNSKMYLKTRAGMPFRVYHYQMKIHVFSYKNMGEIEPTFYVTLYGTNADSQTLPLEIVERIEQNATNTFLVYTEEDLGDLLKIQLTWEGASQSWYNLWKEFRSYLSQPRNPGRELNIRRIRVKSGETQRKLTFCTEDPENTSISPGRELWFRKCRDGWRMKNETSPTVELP
How it was run: (§1)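 IC50s were calculated from mean inhibition values of duplicate determinations.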

[2] = target: T2, Hepatic triacylglycerol lipase (Homo sapiens, UniProt P11150); experiment: Inhibition of human hepatic lipase expressed in African green monkey COS7 cells using PED-A1 as substrate incubated for 20 mins and measured every 20 secs for 10 mins by FRET assay; assay type: cell-based; how it was run: as §1
T2 sequence (P11150 whole entry): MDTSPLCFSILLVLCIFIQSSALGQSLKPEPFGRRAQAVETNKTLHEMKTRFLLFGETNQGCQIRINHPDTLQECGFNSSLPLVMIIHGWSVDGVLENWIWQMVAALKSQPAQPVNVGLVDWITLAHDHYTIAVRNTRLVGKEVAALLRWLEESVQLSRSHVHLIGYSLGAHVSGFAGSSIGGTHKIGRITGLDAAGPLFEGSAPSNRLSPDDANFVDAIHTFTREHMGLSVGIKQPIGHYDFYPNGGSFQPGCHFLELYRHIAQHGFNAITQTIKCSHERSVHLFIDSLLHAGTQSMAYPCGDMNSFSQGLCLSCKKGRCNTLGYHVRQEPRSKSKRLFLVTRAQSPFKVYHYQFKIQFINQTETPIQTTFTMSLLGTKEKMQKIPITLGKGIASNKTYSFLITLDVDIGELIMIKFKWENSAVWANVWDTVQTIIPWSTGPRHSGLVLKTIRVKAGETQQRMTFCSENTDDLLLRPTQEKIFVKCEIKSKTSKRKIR

[3] = target: T3, Endothelial lipase (Mus musculus, UniProt Q9WVG5); experiment: Inhibition of mouse endothelial lipase expressed in HEK293F cells using D31-POPC-HDL as substrate incubated for 2 hrs in presence of mouse plasma by LC/MS analysis
T3 sequence (Q9WVG5 whole entry): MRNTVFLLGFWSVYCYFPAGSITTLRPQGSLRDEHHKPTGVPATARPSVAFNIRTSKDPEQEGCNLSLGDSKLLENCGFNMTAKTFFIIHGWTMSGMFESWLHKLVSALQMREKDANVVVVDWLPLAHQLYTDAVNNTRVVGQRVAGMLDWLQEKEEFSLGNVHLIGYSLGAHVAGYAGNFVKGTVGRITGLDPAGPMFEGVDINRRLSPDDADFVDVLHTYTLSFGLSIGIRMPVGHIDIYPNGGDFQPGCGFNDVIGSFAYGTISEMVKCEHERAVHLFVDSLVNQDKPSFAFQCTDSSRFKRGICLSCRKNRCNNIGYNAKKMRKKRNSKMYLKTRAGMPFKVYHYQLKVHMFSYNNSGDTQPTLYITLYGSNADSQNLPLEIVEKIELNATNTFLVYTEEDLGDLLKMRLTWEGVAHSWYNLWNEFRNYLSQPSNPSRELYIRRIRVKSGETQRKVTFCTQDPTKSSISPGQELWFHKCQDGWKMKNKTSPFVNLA
How it was run: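 IC50 values were derived from the means of duplicate inhibition measurements.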

[4] = Cmax in Balb/c mouse at 10 mg/kg, po; assay type: ADME, organism-based; design: dose 10 mg/kg, route oral; conditions: in vivo
How it was run: (§2)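 Oral PK in fasted male balb/c mice. Dosing vehicle was ethanol/PEG 400/water (10:60:30).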

[5] = Plasma concentration in Balb/c mouse at 10 mg/kg, po measured after 7 hrs; assay type: ADME, organism-based; how it was run: as §2
[6] = Plasma concentration in Balb/c mouse at 10 mg/kg, po measured after 24 hrs; assay type: ADME, organism-based; how it was run: as §2
[7] = Tmax in Balb/c mouse at 10 mg/kg, po; assay type: ADME, organism-based; conditions: in vivo; how it was run: as §2
[8] = Total AUC in Balb/c mouse at 10 mg/kg, po measured after 24 hrs; assay type: ADME, organism-based; design: dose 10 mg/kg, time AUCmax, route oral; conditions: in vivo; how it was run: as §2
[9] = Metabolic stability in Balb/c mouse liver microsomes assessed as parent compound remaining at 0.5 uM measured after 10 mins; assay type: ADME, Microsome; conditions: read-out: Stability
How it was run: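 Test compound at 0.5 μM was incubated for 10 min with mouse liver microsomes. The read-out is the percentage of parent remaining.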

[10] = Permeability of compound at pH 5.5 by PAMPA; assay type: ADME; conditions: read-out: permeability
How it was run: (§3)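 Permeability was measured by parallel artificial membrane permeability assay (PAMPA) at pH 5.5 and pH 7.4. Values are reported in nm/s.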

[11] = Permeability of compound at pH 7.4 by PAMPA; assay type: ADME; conditions: read-out: permeability; how it was run: as §3

## CS(=O)(=O)C(C(=O)NCCNS(N)(=O)=O)c1nc2ccc(-c3ccccc3)cc2s1 (centres undefined)
[1]
  IC50: 450 nM
[2]
  IC50: 81 nM

## CS(=O)(=O)C(C(=O)NCCS(N)(=O)=O)c1nc2ccc(-c3ccc(C(=O)N4CCOCC4)cc3)cc2s1 (centres undefined)
[1]
  IC50: 10 nM
[2]
  IC50: 280 nM
[3]
  IC50: 320 nM
[4]
  Cmax: 36 nM
[5]
  concentration at 7 h: 8 nM
[6]
  concentration at 24 h: 5 nM
[7]
  Tmax: 2.6 h
[8]
  AUC at 24 h: 0.16 µM·h
[9]
  remaining at 10 min, 0.5 µM: 100%
[10]
  Papp: 1.2 ×10⁻⁶ cm/s
[11]
  Papp: 1.3 ×10⁻⁶ cm/s

## CS(=O)(=O)C(C(=O)NCC(=O)NC1CC1)c1nc2ccc(-c3ccccc3)cc2s1 (centres undefined)
[2]
  IC50: 47 nM
